Reference: ChEMBL document CHEMBL1212859, “Novel aminopeptidase N (APN/CD13) inhibitors derived from 3-phenylalanyl-N'-substituted-2,6-piperidinedione” (Bioorg Med Chem, 2010)

How the values were obtained:
[1] = molecular target: T1, Aminopeptidase N (Sus scrofa, UniProt P15145); experiment: Inhibition of pig kidney microsome aminopeptidase N after 30 mins by UV-vis spectrophotometric analysis
T1 sequence (P15145 whole entry): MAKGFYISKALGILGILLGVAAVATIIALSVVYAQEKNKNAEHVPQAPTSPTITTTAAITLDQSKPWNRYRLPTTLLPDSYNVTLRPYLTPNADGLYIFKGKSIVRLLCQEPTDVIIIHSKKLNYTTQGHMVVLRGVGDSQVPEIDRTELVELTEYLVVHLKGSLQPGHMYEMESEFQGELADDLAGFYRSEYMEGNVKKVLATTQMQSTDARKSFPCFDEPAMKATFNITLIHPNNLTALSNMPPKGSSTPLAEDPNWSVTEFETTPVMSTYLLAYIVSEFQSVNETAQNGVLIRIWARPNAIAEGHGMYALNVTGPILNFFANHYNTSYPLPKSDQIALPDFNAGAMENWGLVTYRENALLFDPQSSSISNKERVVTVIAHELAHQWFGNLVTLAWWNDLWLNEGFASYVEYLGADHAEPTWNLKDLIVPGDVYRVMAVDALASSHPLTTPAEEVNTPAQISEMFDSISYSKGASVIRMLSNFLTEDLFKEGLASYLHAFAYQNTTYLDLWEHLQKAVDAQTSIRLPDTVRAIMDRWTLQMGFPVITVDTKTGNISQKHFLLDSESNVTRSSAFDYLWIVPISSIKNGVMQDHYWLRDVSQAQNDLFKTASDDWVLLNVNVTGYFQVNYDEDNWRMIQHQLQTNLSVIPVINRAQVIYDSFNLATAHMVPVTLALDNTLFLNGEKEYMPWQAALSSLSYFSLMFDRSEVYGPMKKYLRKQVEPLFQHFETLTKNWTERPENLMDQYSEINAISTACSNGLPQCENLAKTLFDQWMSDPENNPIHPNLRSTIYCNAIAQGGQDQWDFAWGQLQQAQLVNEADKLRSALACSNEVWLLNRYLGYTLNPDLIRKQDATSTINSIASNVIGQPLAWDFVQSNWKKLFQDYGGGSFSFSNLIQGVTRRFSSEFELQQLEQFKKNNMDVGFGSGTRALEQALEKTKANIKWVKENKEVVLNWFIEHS
Method in brief: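 Enzyme was porcine kidney microsomal aminopeptidase at 4 mg/ml final, with L-Leu-p-nitroanilide as substrate. Inhibitor solutions were made in assay buffer adjusted to pH 7.5. Inhibitors were preincubated with enzyme for 30 min at room temperature.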

[2] = molecular target: 72 kDa type IV collagenase (Homo sapiens, UniProt P08253); experiment: Inhibition of MMP2 after 30 mins
Sequence of 72 kDa type IV collagenase (P08253 whole entry): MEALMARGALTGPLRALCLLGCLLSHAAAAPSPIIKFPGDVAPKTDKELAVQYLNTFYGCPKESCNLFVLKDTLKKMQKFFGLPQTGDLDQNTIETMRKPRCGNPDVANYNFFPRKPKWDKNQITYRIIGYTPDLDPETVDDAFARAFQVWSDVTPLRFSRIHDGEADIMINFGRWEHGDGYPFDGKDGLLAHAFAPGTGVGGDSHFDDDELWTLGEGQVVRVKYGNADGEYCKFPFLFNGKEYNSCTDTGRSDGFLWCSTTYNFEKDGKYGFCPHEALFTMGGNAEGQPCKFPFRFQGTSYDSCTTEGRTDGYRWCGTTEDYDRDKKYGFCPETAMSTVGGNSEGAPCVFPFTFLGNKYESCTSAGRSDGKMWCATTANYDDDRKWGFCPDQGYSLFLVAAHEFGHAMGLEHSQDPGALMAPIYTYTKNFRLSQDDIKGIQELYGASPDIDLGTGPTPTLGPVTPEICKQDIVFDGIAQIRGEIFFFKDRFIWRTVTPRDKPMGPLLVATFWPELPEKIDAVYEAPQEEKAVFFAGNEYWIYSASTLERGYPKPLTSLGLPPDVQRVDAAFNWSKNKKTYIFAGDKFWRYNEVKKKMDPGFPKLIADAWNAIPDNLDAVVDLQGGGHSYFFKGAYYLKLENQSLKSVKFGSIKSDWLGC
Method in brief: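 Gelatinase A (MMP-2), synthesized substrate and inhibitor were dissolved together in 50 mmol/L sodium borate, pH 8.5, and incubated for 30 min at 37 °C. TNBS was used in the assay.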

[3] = test system: HL-60; experiment: Cytotoxicity against human HL60 cells expressing aminopeptidase N after 72 hrs by MTT assay; type: functional, cell-based; conditions: HL-60, 72 h
Method in brief: (§1)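 Cells grown in RPMI1640 with 10% FBS at 37 °C under humidified 5% CO2. HL-60 cells have high APN expression and MDA-MB-231 cells have low expression. Plated at 10,000 cells/well and allowed 4 h in complete medium. Exposed for 72 h to five concentrations from 2000 down to […]. Proliferation read by MTT. Mean of three independent experiments.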

[4] = test system: MDA-MB-231; experiment: Cytotoxicity against human MDA-MB-231 cells after 72 hrs by MTT assay; type: functional, cell-based; conditions: MDA-MB-231, 72 h; method in brief: as §1

SMILES | IC50 [1] [µM] | IC50 [2] [µM] | IC50 [3] [µM] | IC50 [4] [µM]
CC(C)[C@H](NC(=O)CN1C(=O)CC[C@H](NC(=O)[C@@H](N)Cc2ccccc2)C1=O)C(=O)O | 13.3 | > 1000 | – | –
N[C@@H](Cc1ccccc1)C(=O)N[C@H]1CCC(=O)N(CC(=O)N[C@@H](CCC(=O)OCc2ccccc2)C(=O)OCc2ccccc2)C1=O | 91.4 | 272 | – | –
CC(C)C[C@H](NC(=O)CN1C(=O)CC[C@H](NC(=O)[C@@H](N)Cc2ccccc2)C1=O)C(=O)OCc1ccccc1 | 30.2 | 121 | – | –
NC(Cc1ccccc1)C(=O)N[C@H]1CCC(=O)N(CC(=O)NCCC(=O)OCc2ccccc2)C1=O (single isomer, unassigned) | 49.7 | 127 | – | –
N[C@@H](Cc1ccccc1)C(=O)N[C@H]1CCC(=O)N(CC(=O)N[C@@H](Cc2ccccc2)C(=O)OCc2ccccc2)C1=O | 6.48 | 12 | 2540 | 10200
CC(C)C[C@H](NC(=O)[C@@H](O)[C@H](N)Cc1ccccc1)C(=O)O [UBENIMEX] | – | 157 | 1130 | 8590
NC(Cc1ccccc1)C(=O)N[C@H]1CCC(=O)N(CC(=O)NCCC(=O)O)C1=O (single isomer, unassigned) | 12.8 | 22.7 | – | –
CC(C)C[C@H](NC(=O)CN1C(=O)CC[C@H](NC(=O)[C@@H](N)Cc2ccccc2)C1=O)C(=O)O | 8.42 | > 1000 | 5210 | 14400
CC(C)[C@H](NC(=O)CN1C(=O)CC[C@H](NC(=O)[C@@H](N)Cc2ccccc2)C1=O)C(=O)OCc1ccccc1 | 30.1 | 18.5 | – | –
NC(Cc1ccccc1)C(=O)N[C@H]1CCC(=O)N(CC(=O)N[C@@H](CCC(=O)O)C(=O)O)C1=O (single isomer, unassigned) | 12.6 | > 1000 | – | –
N[C@@H](Cc1ccccc1)C(=O)N[C@H]1CCC(=O)N(CC(=O)N[C@@H](Cc2ccccc2)C(=O)O)C1=O | 66.4 | 316 | – | –
N[C@@H](Cc1ccccc1)C(=O)N[C@H]1CCC(=O)N(CC(=O)NCC(=O)OCc2ccccc2)C1=O | 13.4 | 454 | – | –
C[C@H](NC(=O)CN1C(=O)CC[C@H](NC(=O)[C@@H](N)Cc2ccccc2)C1=O)C(=O)OCc1ccccc1 | 91.6 | 129 | – | –
NC(Cc1ccccc1)C(=O)N[C@H]1CCC(=O)N(CC(=O)NCC(=O)NO)C1=O (single isomer, unassigned) | 304 | 141 | – | –

Second part, led by results:

IC50 [1] [µM] | IC50 [2] [µM] | SMILES | IC50 [3] [µM] | IC50 [4] [µM]
245 | 62.7 | N[C@@H](Cc1ccccc1)C(=O)N[C@H]1CCC(=O)N(CC(=O)Nc2ccccc2F)C1=O | – | –
5 | 8.27 | Cc1ccc(NC(=O)CN2C(=O)CC[C@H](NC(=O)[C@@H](N)Cc3ccccc3)C2=O)c(C)c1 | 1970 | 8590
178 | > 1000 | COc1ccc(NC(=O)CN2C(=O)CC[C@H](NC(=O)[C@@H](N)Cc3ccccc3)C2=O)cc1 | – | –
74 | 71.6 | N[C@@H](Cc1ccccc1)C(=O)N[C@H]1CCC(=O)N(CC(=O)Nc2ccc(Br)cc2)C1=O | – | –
53.4 | 46.9 | N[C@@H](Cc1ccccc1)C(=O)N[C@H]1CCC(=O)N(CC(=O)Nc2ccc(F)c(F)c2)C1=O | – | –
110 | 155 | C[C@H](NC(=O)CN1C(=O)CC[C@H](NC(=O)[C@@H](N)Cc2ccccc2)C1=O)C(=O)O | – | –
38.7 | 107 | N[C@@H](Cc1ccccc1)C(=O)N[C@H]1CCC(=O)N(CC(=O)NCC(=O)O)C1=O | – | –
252 | 122 | N[C@@H](Cc1ccccc1)C(=O)N[C@H]1CCC(=O)N(CC(=O)Nc2ccc(F)cc2)C1=O | – | –
6.92 | 60.4 | N[C@@H](Cc1ccccc1)C(=O)N[C@H]1CCC(=O)N(CC(=O)Nc2cccc(Cl)c2)C1=O | 2220 | 9480
170 | 131 | N[C@@H](Cc1ccccc1)C(=O)N[C@H]1CCC(=O)N(CC(=O)Nc2ccc(F)c(Cl)c2)C1=O | – | –
